# Measured values: PubChem BioAssay AID493091 (Sanford-Burnham Center for Chemical Genomics, 2011)
# About 3,000 (0.88%) of roughly 340,000 compounds were called active.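 How the source made its calls: active means inhibition above about 50% at 20 µM (limit read from the data); inactive means the rest.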 The entries come from a sample that favours actives as a whole. Non-standard residues stand in square brackets, D forms with d. Residues, ends and D or L forms follow the SMILES beside them. ξ: configuration not given here. ξM = CSCCC(N)C(=O)O
# Target: Carboxy-terminal domain RNA polymerase II polypeptide A small phosphatase 1 (Homo sapiens) (UniProt Q9GZU7)
# Test: inhibition of human SCP1 dephosphorylation activity – biochemical, colorimetric, uHTS, primary screen (AID 493091);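 further: plate controls were DMSO wells with enzyme for no effect and wells lacking enzyme for full effect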
# Conditions: Recombinant Scp1, phosphopeptide, malachite green phosphate absorbance; at 20 µM; stronger effect = higher value
# Summary of the method: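 Test system: SCP-1 phosphatase catalytic domain, residues 76-261 | Compound dosing: One concentration, 20 µM, with 1.0% DMSO | Schedule: 45 min room-temperature reaction, 5 min colour, 30 min stabiliser | Detection: Absorbance at 630 nm | Read-out basis: % inhibition of SCP-1 phosphate liberation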
# Sequence of Carboxy-terminal domain RNA polymerase II polypeptide A small phosphatase 1 (Homo sapiens) (Q9GZU7 76-261 limits assumed): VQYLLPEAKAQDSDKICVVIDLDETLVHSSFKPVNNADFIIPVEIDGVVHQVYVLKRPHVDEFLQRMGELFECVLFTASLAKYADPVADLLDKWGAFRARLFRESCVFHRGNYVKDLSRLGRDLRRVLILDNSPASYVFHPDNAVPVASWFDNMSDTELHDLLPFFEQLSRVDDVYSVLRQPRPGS
row,Compound,inhibition
1,Cc1cccc(N2CCN(Cc3nc(C4CC4)no3)CC2)n1,-8.45% (inactive)
2,COC(=O)c1ccccc1NC(=O)CN(Cc1ccc(Cl)cc1)S(C)(=O)=O,-4.27% (inactive)
3,Cc1ccccc1NC(=O)CSC(=O)c1ccccc1,-4.57% (inactive)
4,CC(=O)c1sc2nc(SCC(=O)N3CCCCC3)[nH]c(=O)c2c1C,7.94% (inactive)
5,Cc1ccc(Cc2nnc(SCC(=O)Nc3ccc(C)cc3C)[nH]c2=O)cc1,53.8% (active)
6,COC(=O)c1ccc(SCc2ccccc2)nc1,-6.97% (inactive)
7,Cc1cccc(C)c1NC(=O)COC(=O)c1ccccc1O,-5.49% (inactive)
8,Nc1ccc2c(c1)C(=Cc1cccnc1)c1ccccc1-2,-0.04% (inactive)
9,COC(=O)CNC(=O)C(CCSC)NC(C)=O (configuration not stated) (Ac-[ξM]-Gly-OMe),50.3% (active)
10,Cn1c(N)c(C(=O)COC(=O)c2cccc(S(=O)(=O)N3CCOCC3)c2)c(=O)n(C)c1=O,3.96% (inactive)
11,O=C(N/N=C/c1ccc(Br)o1)c1cncc(Br)c1,0.65% (inactive)
12,Cc1cc(/C=C2/SC(=O)N(CC(=O)N3CCCC3)C2=O)c(C)n1C,-10.3% (inactive)
13,O=[N+]([O-])c1cc(S(=O)(=O)Nc2cccc(Cl)c2)ccc1N=Nc1c(O)[nH]c2ccccc12,52.2% (active)
14,Cc1ccc(/C=C/C(=O)Nc2cc(S(=O)(=O)N3CCCCCC3)ccc2OCC(F)(F)F)o1,-9.11% (inactive)
15,COc1cccc(CNCc2ccc3c(c2)OCO3)c1,-9.52% (inactive)
16,CCNC(=O)COc1cc(C)c(Br)c(C)c1,-2.07% (inactive)
17,Cc1ccc2cc(/C=N/Nc3ccc(C(=O)O)cc3)c(Cl)nc2c1,0.89% (inactive)
18,COc1cccc(CNC(=O)CN(C)S(=O)(=O)c2ccc3c(c2)c(=O)n(C)c(=O)n3C)c1,-11.9% (inactive)
19,Cc1[nH]c2ccccc2c1/C=N/NC(=O)CNC(=O)c1ccc2c(c1)OCO2,-5.09% (inactive)
20,CN(c1ccccc1)S(=O)(=O)c1ccc(Cl)c(C(=O)OCC(N)=O)c1,-10.7% (inactive)
21,Cc1c(Cl)c([N+](=O)[O-])nn1CCCC(=O)NC(C)c1ccccc1 (configuration not stated),-27.1% (inactive)
22,COc1ccc(Cc2nnc(NC(=O)Cc3cccs3)s2)cc1,87% (active)
23,CC(C)CCOc1ccc(C(=O)C[N+]2(C)CCOCC2)cc1,51% (active)

row,Compound,inhibition
1,CC1CC(=O)N(CC(=O)Nc2cccc(Cl)c2)c2ccccc2S1(=O)=O (configuration not stated),-2.39% (inactive)
2,COC(=O)c1cc(OC)c(OC)cc1NC(=O)C1CCCO1 (configuration not stated),-6.55% (inactive)
3,CS(=O)(=O)NCc1ccc(C(=O)NCc2ccccc2)cc1,-6.79% (inactive)
4,CCOC(=O)c1c(NC(=O)CNC2CCCc3ccccc32)sc(C(N)=O)c1C (configuration not stated),-9.44% (inactive)
5,COc1ccccc1NC(=O)CCC(=O)OC(C)C(=O)c1ccccc1 (configuration not stated),-10.3% (inactive)
6,CCOC(=O)C1=C(C)c2ccccc2OC1C(=O)OCC (configuration not stated),-1.33% (inactive)
7,COc1ccc(C(=O)N(CCN2CCOCC2)CC(=O)NC2CCCC2)cc1OC,-4.37% (inactive)
8,COc1ccc(NC(=O)c2ccco2)cc1NC(=O)c1ccc(C#N)cc1F,6.99% (inactive)
9,COc1cc(/C=C2/C(=O)NN(c3cccc(Cl)c3)C2=O)cc(Br)c1O,2.98% (inactive)
10,CN(C)[C@@H]1C(=O)C(C(N)=O)=C(O)[C@@]2(O)C(=O)C3=C(O)c4c(O)ccc(Cl)c4[C@@H](O)[C@H]3C[C@@H]12,-6.29% (inactive)
11,CCCCCN(C(=O)CCC(=O)OCC(=O)NC1CCC(C)CC1)c1c(N)n(CCCC)c(=O)[nH]c1=O (configuration not stated),3.11% (inactive)
12,O=C(NN=Cc1ccccc1O)NN=Cc1ccccc1O,85.7% (active)
13,Cc1ccc(COC(=O)CN2C(=O)NC3(CCCC3)C2=O)cc1,-2.24% (inactive)
14,COc1ccc(NC(=O)N(C)C[C@H]2Oc3ccc(NC(=O)C4CC4)cc3C(=O)N([C@H](C)CO)C[C@@H]2C)cc1,67.9% (active)
15,CCCC(=O)Nc1ccccc1N1CCN(C(=O)c2ccccc2)CC1,-9.5% (inactive)
16,CN1CCN(C2Cc3ccc(Cl)cc3Sc3ccc(F)cc32)CC1 (configuration not stated),-3.27% (inactive)
17,CC(C)(C)c1cc(P(=O)(c2ccccc2)c2ccccc2)ccc1O,4.5% (inactive)
18,Cc1ccc(C(=O)NNC(=O)c2ccc3c(c2)OCCO3)cc1,-11.5% (inactive)
19,CCOC(=O)c1sc(NC(=O)CSc2nc(C)cc(C(F)(F)F)n2)c(C#N)c1C,-3.8% (inactive)
20,Cc1ccc(C(=O)Nc2nc(N)n(-c3ccccc3)n2)cc1,-3.84% (inactive)
21,CSc1ccc(Cl)c(C(=O)OCC(=O)N2CCNC2=O)c1,0.5% (inactive)
22,COc1ccc(S(=O)(=O)N(C)CC(=O)N2CCCC2)cc1Cl,-2.74% (inactive)
23,COc1ccc(S(=O)(=O)NCCc2cc3ccc(C)c(C)c3[nH]c2=O)cc1,-6.43% (inactive)

row,Compound,inhibition
1,Cc1noc(C)c1-c1ccc2ncnc(NC(C)c3ccco3)c2c1 (configuration not stated),8.09% (inactive)
2,COc1cc(/C=N/NC(=O)c2cc(-c3ccccc3C)nc3ccccc23)cc(OC)c1O,-6.97% (inactive)
3,CS(=O)(=O)C1=NN2C(=N)/C(=C\c3ccc(OCCOc4ccccc4)cc3)C(=O)N=C2S1,50.3% (active)
4,COc1ccc(-n2cnnc2SCC(=O)Nc2cccc([N+](=O)[O-])c2)cc1,-10.7% (inactive)
5,Cc1ccc(NC(=O)c2cc(-c3ccc(C)o3)nc3ccccc23)nc1,67.5% (active)
6,O=C(CSc1ncn[nH]1)Nc1ccnc2ccccc12,-9.75% (inactive)
7,O=C(COC(=O)CNC(=O)C1CCCCC1)Nc1cccc(F)c1,-6.06% (inactive)
8,O=C(O)c1ccccc1-c1ccccc1C(=O)NCc1cccnc1,-6.94% (inactive)
9,CCn1ncc(C2=NOC(C(=O)Nc3ccccc3C(=O)OC)C2)c1C (configuration not stated),-6.5% (inactive)
10,CCSC1=C(C#N)C(=O)n2c1cc1c2CCCC1,-1.97% (inactive)
11,O=c1ccc2c(-c3ccccc3S(=O)(=O)O)c3ccc(O)c(O)c3oc-2c1O,64.1% (active)
12,O=C(N/N=C/c1ccccc1O)/C(=C/c1ccccc1)CCO,-13.2% (inactive)
13,C=CCn1cnc2scc(-c3ccccc3)c2c1=O,-18.1% (inactive)
14,Cc1nc2ccc(C(=O)N(C)CC3CCCN(CCc4ccc(Cl)cc4)C3)cc2[nH]1 (configuration not stated),-5.73% (inactive)
15,COc1ccc(NS(=O)(=O)c2cccc3nsnc23)cc1Cl,-12.1% (inactive)
16,Cc1nnc(SCC(=O)Nc2ccc(S(=O)(=O)Nc3ccc(Cl)nn3)cc2)s1,79.2% (active)
17,O=C(O)c1cccc(NC(=O)c2cc(-c3cccc(Cl)c3)nc3ccccc23)c1,5.17% (inactive)
18,O=S(=O)(NC(=S)Nc1ccccc1)c1ccc(F)cc1,-7.43% (inactive)
19,CCS(=O)(=O)N1CCCC(C(=O)NCCCN(C)Cc2ccccc2)C1 (configuration not stated),-3.41% (inactive)
20,O=C(Nc1cccc(Br)c1)C1CC(=O)N(C2CCCC2)C1 (configuration not stated),-7.74% (inactive)
21,CC(=O)Nc1ccccc1Sc1ccc2c3c(cccc13)C(=O)N(c1ccc(C)cc1)C2=O,53.1% (active)
22,S=C(NCc1ccco1)NCc1ccccc1Cl,-4.7% (inactive)
23,Cc1ccc(C)c(-c2nnc(NC(=O)CS(=O)(=O)c3ccccc3)o2)c1,-3.82% (inactive)

row,Compound,inhibition
1,Cc1cc(C)n2nc(SCC(=O)NC(=O)NCc3ccco3)nc2n1,7.37% (inactive)
2,N#CCCN1CCN(S(=O)(=O)c2ccc(S(=O)(=O)NC3CCCCC3)cc2)CC1,-9.7% (inactive)
3,COC(=O)c1cccc(NC(=O)c2cccc(N3C(=O)CCC3=O)c2)c1,-7.64% (inactive)
4,NS(=O)(=O)c1cccc(NC(=O)CSc2nc3ccccc3n2-c2ccccc2)c1,-22.7% (inactive)
5,Cc1cc(/C=C2\SC(=Nc3ccc(N4CCOCC4)cc3)N(C)C2=O)c(C)n1-c1cccnc1,-4.38% (inactive)
6,CC1CC(C)CN(CCOc2cccc3ccccc23)C1 (configuration not stated),-2.45% (inactive)
7,COc1ccc(S(=O)(=O)c2c[nH]c(=S)[nH]c2=O)cc1Cl,52.5% (active)
8,Cc1ccc(NC(=O)CN(C)C(=O)c2ccc(Br)o2)cc1,1.38% (inactive)
9,C=CC1=C(C(=O)O)N2C(=O)[C@@H](NC(=O)/C(=N/OCC(=O)O)c3csc(N)n3)[C@H]2SC1,65.5% (active)
10,O=c1[nH]n(-c2ccc([N+](=O)[O-])cc2)c(=O)c2ccccc12,52.1% (active)
11,CN(C)C=NC(=O)c1cccn1-c1ncc(C(F)(F)F)cc1Cl,-4.15% (inactive)
12,CC(=O)c1ccc(NC(=O)C(C)N(C)CC(=O)Nc2ccccc2Cl)cc1 (configuration not stated),9.97% (inactive)
13,COc1ccccc1CN(C)C(=O)C1(c2ccc(Cl)cc2)CC1,-10.7% (inactive)
14,COc1ccc(NC(=O)Nc2ccc3c(c2)C(=O)N([C@H](C)CO)C[C@H](C)[C@@H](CN(C)C(=O)Nc2ccc4c(c2)OCO4)O3)cc1,48.8% (inactive)
15,C=CCn1c(=S)[nH]c2nc3c(cc2c1=O)COC(C)(C)C3,-8.72% (inactive)
16,COc1ccc(Cl)cc1NC(=O)CCS(=O)(=O)c1ccc(Br)cc1,94.5% (active)
17,Cc1ccccc1C(=O)NCC(c1ccco1)N1CCc2ccccc21 (configuration not stated),3.6% (inactive)
18,COc1ccc(Cl)cc1NC(=O)CCS(=O)(=O)c1cc2c(cc1C)NC(=O)CO2,-1.24% (inactive)
19,Clc1ccc(CSc2nnc3c(n2)[nH]c2ccccc23)cc1,-4.5% (inactive)
20,O=C(Cn1nnc(-c2ccc3c(c2)OCO3)n1)NCc1ccco1,60.1% (active)
21,CCOc1ccccc1/C=c1\sc2nc(-c3ccco3)nn2c1=O,78% (active)
22,CC1(C)CCc2nc(SCc3ccccc3)c(C#N)cc2C1,-11.5% (inactive)
23,Cc1ccc(C(=O)OCC(=O)NCc2ccc3c(c2)OCO3)s1,-4.92% (inactive)
